Assay results: PMC3947039 (ACS chemical biology, 2013)

Key:
MMP-7 = details: at 250 μM; cited from earlier work
MMP-19 = details: at 30 μM; cited from earlier work
MMP-9 = MMP-9 (Mus musculus, UniProt P41245); assay: In-situ zymography with DQ-gel in diabetic wound tissues; assay type: in vivo; details: db/db mice, versus vehicle
Method in brief: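 db/db wounds were treated topically with the test compound or vehicle. Wound sections were incubated with the fluorogenic MMP gelatin substrate DQ-gel to localise MMP activity in situ. Nuclei were counterstained with DAPI, and the green fluorescence was imaged merged with the DAPI signal.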

[1] = system: apoptotic cells in wounds of diabetic mice; assay: TUNEL apoptosis detection in diabetic wound tissues; assay type: in vivo, mouse; details: versus vehicle
wild-type mice [2] = assay: H&E staining of wounds, re-epithelialization, wild-type mice; assay type: in vivo, mouse; details: topical, day 14
Method in brief: (§1)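 Wounds were treated topically with the test compound in saline, or with saline vehicle alone. Wounds were imaged at a common scale. Day-14 wound tissue was H&E stained, and the re-epithelialized region was traced on the sections.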

MMP-1 = details: at 250 μM; cited from earlier work
wild-type mice [3] = assay: Excisional wound-healing model in wild-type mice, topical treatment; assay type: in vivo, mouse
Method in brief: (§2)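 Test compound dissolved in saline at 5.0 mg mL−1 as the dosing solution; saline vehicle; both filter-sterilised. Applied topically to excisional wounds in db/db or wild-type mice. Wound healing scored on days 1, 3, 7, 10 and 14, with n = 35, 28, 21, 14 and 7 mice on those days. Results given as mean ± SD, with treated versus vehicle compared statistically.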

db/db mice [4] = assay: H&E staining of wounds, re-epithelialization, db/db mice; assay type: in vivo, mouse; details: topical, day 14
Method in brief: as §1

ADAM9 = details: at 20 μM; cited from earlier work
db/db mice [5] = assay: Excisional diabetic wound-healing model, topical treatment; assay type: in vivo, mouse
Method in brief: as §2

ADAM17 = details: read-out: Ki ADAM17; competitive; cited from earlier work
ADAM10 = details: at 20 μM; cited from earlier work
[6] = system: non-diabetic wounds in rats; details: cited from earlier work
[7] = system: non-diabetic wounds in humans; details: cited from earlier work
[8] = system: non-diabetic wounds in pigs; details: cited from earlier work

Sequence of MMP-9 (P41245 108-730): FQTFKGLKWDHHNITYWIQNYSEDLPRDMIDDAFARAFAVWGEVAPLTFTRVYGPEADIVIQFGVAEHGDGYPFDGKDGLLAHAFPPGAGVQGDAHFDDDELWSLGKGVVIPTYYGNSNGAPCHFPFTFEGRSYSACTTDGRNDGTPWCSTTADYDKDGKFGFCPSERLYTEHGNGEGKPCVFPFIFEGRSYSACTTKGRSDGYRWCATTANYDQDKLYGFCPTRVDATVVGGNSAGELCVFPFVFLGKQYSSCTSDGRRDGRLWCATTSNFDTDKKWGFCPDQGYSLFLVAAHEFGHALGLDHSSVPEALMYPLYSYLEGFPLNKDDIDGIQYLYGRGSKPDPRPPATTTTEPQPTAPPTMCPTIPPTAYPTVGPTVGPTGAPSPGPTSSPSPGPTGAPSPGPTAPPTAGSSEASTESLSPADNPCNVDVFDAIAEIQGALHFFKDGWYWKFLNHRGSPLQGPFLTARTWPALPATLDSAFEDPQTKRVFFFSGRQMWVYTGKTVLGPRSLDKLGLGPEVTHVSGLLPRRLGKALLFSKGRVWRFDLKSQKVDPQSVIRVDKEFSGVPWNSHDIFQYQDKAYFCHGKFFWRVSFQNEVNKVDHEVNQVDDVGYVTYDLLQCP

Structure (SMILES): Nc1ccc(Oc2ccc(S(=O)(=O)CC3CS3)cc2)cc1 (stereo not shown) [ND-322]
- inhibition of MMP-7 (MMP-7): 16%
- inhibition of MMP-19 (MMP-19): 9%
- gelatinase activity (due to MMP-9) in wound tissues (MMP-9): significantly decreased
- apoptosis in wound tissues (TUNEL) [1]: significantly decreased
- re-epithelialization (H&E staining) (wild-type mice [2]): complete re-epithelialization
- inhibition of MMP-1 (MMP-1): 10%
- wound healing as a percentage of the initial wound area (wild-type mice [3]; day 7, mean ± SD): 62 ± 19%
- wound healing as a percentage of the initial wound area (wild-type mice [3]; day 10, mean ± SD): 82 ± 11%
- wound healing as a percentage of the initial wound area (wild-type mice [3]; day 14, mean ± SD): 96 ± 4%
- re-epithelialization (H&E staining) (db/db mice [4]): complete re-epithelialization
- inhibition of ADAM9 (ADAM9): 30%
- wound healing as a percentage of the initial wound area (db/db mice [5]; day 10, mean ± SD): 70 ± 16%
- wound healing as a percentage of the initial wound area (db/db mice [5]; day 14, mean ± SD): 92 ± 4%
- wound healing, difference versus vehicle-treated (db/db mice [5]; days 1, 3 and 7, p > 0.2): not statistically significant
- Ki (ADAM17): 15.7 ± 2 µM
- inhibition of ADAM10 (ADAM10): 21%

Structure (SMILES): CNC(=O)[C@H](Cc1c[nH]c2ccccc12)NC(=O)[C@@H](CC(=O)NO)CC(C)C [ilomastat]
- epithelialization [6]: diminished epithelialization
- wound closure [6]: delayed wound closure
- epithelialization [7]: diminished epithelialization
- wound closure [7]: delayed wound closure
- epithelialization [8]: diminished epithelialization
- wound closure [8]: delayed wound closure
